# High-throughput results as filed in PubChem.
# An excerpt weighted towards active compounds, which were near 2.5% of everything screened.
# FN deposition inh: inhibitors of fibronectin matrix deposition, primary screen, AH1F cells, Alexa488-fibronectin fluorescence, plate reader | AH1F fibroblasts, overnight | inhibition, % at 12.6 µM | hit rate 0.086% among 350,000;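 active = mean inhibition across replicates of 30% or more, regardless of how many single replicates reach that level; inconclusive = mean under 30% yet at least half of replicates reach 30%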;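 note: positive control wells lacked labelled fibronectin entirely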
#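 Assay system: AH1F fibroblasts / Quantity: 10000 cells per well / Medium: DMEM plus 2% serum, read in PBS / Reagent: labelled fibronectin 24 nM / Dosing: single dose, pinned / Times: 1 h cell attachment, overnight exposure to compound and label / Signal: fluorescence, ex 485 nm, em 525 nm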
# PAX8 inh HTS: inhibitors of PAX8-driven TPO luciferase reporter, primary screen, RMG-I cells, single concentration | inhibition, % at 12.6 µM | hit rate 1.2% among 360,000 | AID 652154, 2013 | SteadyGlo, 24 h;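 active = mean replicate inhibition at least 60% with every replicate also reaching 60%; inconclusive = only one of the two criteria is met; inactive = mean below 60% and not all replicates reaching 60%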;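 note: luciferase light reporting Pax8 driven TPO promoter activity; plate controls were median of neutral control wells for no effect and mitoxantrone controls for full effect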
# N-glyco inh: increase of ERlucT glycosylation luciferase signal, primary screen, N-linked glycosylation inhibitor project, D54 ERlucT cells, luminescence, set 2; D54 ERlucT glycosylation luciferase reporter, 24 h; percent of 100 nM tunicamycin response; reporter increase, % at 12.5 µM; hit rate 0.23% among 360,000; AID 588692, 2011;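 active = mean luciferase reporter signal, scaled so untreated is 0 and the glycosylation-blocking control 100, at or above a set limit in every replicate; inconclusive = mean reaches the limit but not every replicate does; inactive = mean below the limit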;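 note: luciferase carries N-glycosylation sites so blocking glycosylation raises the light; 0% = median of neutral control wells and 100% = median of 100 nM tunicamycin wells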
# EWS-Fli block: EWS/Fli-driven NR0B1 reporter inhibitors, primary screen, A673 cells, NR0B1 luciferase, luminescence, MLPCN library | viability-normalised | inhibition, % at 12.6 µM | hit rate 0.67% among 350,000 | AID 651661, 2012;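 active = mean inhibition of at least 50% after viability correction, with every replicate also passing that limit; inconclusive = mean reaches 50% but only one of two replicates passes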;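 note: firefly luciferase signal divided by Alamar Blue viability fluorescence both relative to DMSO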
# AF4-AF9 inh: inhibitors of AF4 peptide binding to AF9, primary screen, biochemical, AlphaScreen, biotin-AF4 peptide, FLAG-AF9, single point | Protein AF-9 (Homo sapiens), P42568 | inhibition, % at 10 µM | hit rate 0.47% among 350,000;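 active = every replicate reaching a set inhibition limit, whatever the replicate mean, cut at about 25% in these data; inconclusive = mean inhibition reaches that limit but some replicates miss it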;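 note: 0% = plate neutral control median and 100% = total signal loss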
# Target sequence (P42568 whole entry, looked up): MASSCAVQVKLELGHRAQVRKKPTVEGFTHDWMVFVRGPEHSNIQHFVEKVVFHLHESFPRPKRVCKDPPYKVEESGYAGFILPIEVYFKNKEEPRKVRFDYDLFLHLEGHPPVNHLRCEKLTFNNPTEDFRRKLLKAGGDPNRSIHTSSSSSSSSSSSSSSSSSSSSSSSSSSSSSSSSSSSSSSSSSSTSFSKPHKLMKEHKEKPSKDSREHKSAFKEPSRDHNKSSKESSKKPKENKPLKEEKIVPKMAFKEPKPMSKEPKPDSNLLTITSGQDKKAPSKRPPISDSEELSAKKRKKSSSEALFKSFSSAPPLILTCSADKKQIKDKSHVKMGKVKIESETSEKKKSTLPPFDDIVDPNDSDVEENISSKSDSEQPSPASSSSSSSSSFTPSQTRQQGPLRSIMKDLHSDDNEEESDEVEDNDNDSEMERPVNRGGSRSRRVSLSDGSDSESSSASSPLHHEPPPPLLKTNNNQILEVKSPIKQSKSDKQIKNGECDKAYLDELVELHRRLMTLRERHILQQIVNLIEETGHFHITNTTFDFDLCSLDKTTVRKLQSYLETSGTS
# HIV Env fusion: inhibitors of HIV-1 Env-driven cell-cell fusion, primary screen, HeLa-JRFL effector, CEM21 target cells, luciferase; hit rate 1.1% among 360,000; AID 651610, 2012; inhibition, % at 12.3 µM;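 active = mean replicate inhibition score of at least 50 and every replicate individually at or above 50; inconclusive = only one of the two criteria met; inactive = mean below 50 and not all replicates reaching 50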;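 note: 0% = plate neutral controls and 100% = maraviroc near 300 nM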
# * = called active by the depositor; i = inactive; ? = inconclusive; . = no result shown; ! = not confirmed by another sample; [ ] = remark or other dose.
SMILES,FN deposition inh,PAX8 inh HTS,N-glyco inh,EWS-Fli block,AF4-AF9 inh,HIV Env fusion
CC(=O)N1N=C2c3ccccc3CCC2C1c1ccc(F)cc1 (stereo not given),0,6,0,16,0,6
COc1cc(SC)ccc1C(=O)Nc1ncc(C)s1,.,84*,-20,81*,-3,39
C[C@@H]1CCCCO[C@@H](CN(C)CC2CCCCC2)[C@@H](C)CN([C@@H](C)CO)C(=O)c2cc(NC(=O)Nc3ccc(F)cc3)ccc2O1,.,-15,.,-3,4,1[16.7 µM]
CCOC(=O)c1c(C)oc2c(F)c(F)c(F)c(F)c2c1=O,.,.,31*,.,.,.
Cc1c(NS(=O)(=O)c2ccc3c(c2)OCCO3)cccc1-c1nc2cccnc2s1,1,7,-4,20,6,44*
CCCCCCOc1ccc(OC(=O)c2ccncc2)cc1,19,-94,0,.,.,70*
O=C(Nc1ccccc1N1CCOCC1)c1cnccn1,-2,-6,6,.,.,-124
C[C@H](CO)N1C[C@H](C)[C@@H](CN(C)C(=O)NC2CCCCC2)Oc2ccc(NC(=O)CCN3CCOCC3)cc2CC1=O,-9,2,.,1,2,-17[16.7 µM]
CC(=O)Nc1ccccc1OCC(=O)N(Cc1ccccc1)C(C)C,3,20,0,1,6,61*
C[C@H]1CN([C@@H](C)CO)C(=O)c2c(c3ccccc3n2C)-c2ccccc2CO[C@@H]1CN(C)Cc1ccc(-c2ccccc2)cc1,3,82*,.,3,-2,.
O=C1C(NS(=O)(=O)c2ccccc2)=C(N2CCN(c3ccc(F)cc3)CC2)C(=O)c2ccccc21,4,8,-2,-13,64*,1
C[C@H](CO)N1C[C@H](C)[C@@H](CN(C)Cc2ccc(Cl)c(Cl)c2)OCCCC[C@H](C)Oc2ccc(NC(=O)Nc3cccc4ccccc34)cc2C1=O,.,-73,.,0,-3,22[16.7 µM]
Cn1cnnc1Sc1ccc(/C=C/C(=O)c2ccc(O)cc2)cc1[N+](=O)[O-],7,1,?,69*,-1,-109
Cc1ccc(CNC(=O)C2CC(c3cc(C(F)(F)F)cc(C(F)(F)F)c3)=NO2)o1 (stereo not given),10,1,15,54*,0,-33
N#Cc1ccc(NC(=S)/N=C(\N)c2ccccc2)cc1,7,-141,-1,-68,2,-86
Nc1nc2c(ncn2C2C[C@H](O)[C@@H](CO)O2)c(=O)[nH]1 (stereo not given in full),-2,-4,7,8,1,6
O=C(C[C@@H]1C[C@@H]2c3cc(NC(=O)NC4CCCCC4)ccc3O[C@@H]2[C@H](CO)O1)NC1CCCCC1,-4,-3,.,1,-5,.
COc1ccc(-c2ccc(C3[C@H]4CNC[C@@H]3N4C(=O)Nc3cccc(OC)c3)cc2)cc1 (stereo not given in full),-28,0,.,59*!,0,.
CC(C)NC(=O)N1[C@@H]2CN(CC(F)(F)F)C[C@H]1C2c1ccccc1 (stereo not given in full),-14,.,.,.,.,.
COc1ccc(C(=O)Nc2nc3ccccc3s2)c(OC)c1,4,106*,-20,91*,12,79*
CCOC(=O)c1[nH]c(C)c(C(=O)Nc2cc(Cl)ccc2C)c1C,.,.,29*,47,-1,.
C[C@@H]1CCCCO[C@@H](CN(C)Cc2ccc(Cl)c(Cl)c2)[C@@H](C)CN([C@H](C)CO)C(=O)c2cc(NC(=O)CCC(F)(F)F)ccc2O1,-7,67*!,-2,4,3,-51
Cc1ccc(Cl)cc1NC(=O)c1cc2ccccc2cc1O,14,78*,-9,12,-2,?
Cc1ccc(/C=C/C(=O)N2CCN(S(=O)(=O)c3ccc(C)c(C)c3)CC2)o1,-8,11,20,.,.,-6
COc1ccccc1-c1cc(NC=O)c2ncc(-c3cccc(C(=O)N(C)C)c3)n2c1,7,?,41*,49,3,37
C[C@@H]1CCCCO[C@H](CN(C)C(=O)c2ccccc2)[C@@H](C)CN([C@@H](C)CO)C(=O)c2cc(NC(=O)c3ccncc3)ccc2O1,.,13,.,-6,-5,1[16.7 µM]
